Source: PubChem BioAssay AID493037 (Johns Hopkins Ion Channel Center, 2011)

What follows are compounds tested against Potassium voltage-gated channel subfamily KQT member 2 (Rattus norvegicus) (UniProt O88943) (assay: concentration-dependent KCNQ2 opening potency – cell-based, FluxOR thallium flux, mode of action, dose response (AID 493037)). Conditions: KCNQ2-expressing cells, FluxOR thallium flux fluorescence;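 active = compounds that boost KCNQ2 channel thallium flux at some tested dose and yield a dose-response curve; inactive = the rest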.
In short: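 Assay system: CHO cells expressing KCNQ2 potassium channel, loaded with FluxOR dye | Also added: Potassium sulfate plus thallium sulfate stimulus, 12.5 mM each in 5x stock | Incubation: 20 min compound pre-incubation, room temperature | Technique: FluxOR thallium-flux fluorescence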

Potassium voltage-gated channel subfamily KQT member 2 (Rattus norvegicus), sequence (O88943 whole entry, looked up): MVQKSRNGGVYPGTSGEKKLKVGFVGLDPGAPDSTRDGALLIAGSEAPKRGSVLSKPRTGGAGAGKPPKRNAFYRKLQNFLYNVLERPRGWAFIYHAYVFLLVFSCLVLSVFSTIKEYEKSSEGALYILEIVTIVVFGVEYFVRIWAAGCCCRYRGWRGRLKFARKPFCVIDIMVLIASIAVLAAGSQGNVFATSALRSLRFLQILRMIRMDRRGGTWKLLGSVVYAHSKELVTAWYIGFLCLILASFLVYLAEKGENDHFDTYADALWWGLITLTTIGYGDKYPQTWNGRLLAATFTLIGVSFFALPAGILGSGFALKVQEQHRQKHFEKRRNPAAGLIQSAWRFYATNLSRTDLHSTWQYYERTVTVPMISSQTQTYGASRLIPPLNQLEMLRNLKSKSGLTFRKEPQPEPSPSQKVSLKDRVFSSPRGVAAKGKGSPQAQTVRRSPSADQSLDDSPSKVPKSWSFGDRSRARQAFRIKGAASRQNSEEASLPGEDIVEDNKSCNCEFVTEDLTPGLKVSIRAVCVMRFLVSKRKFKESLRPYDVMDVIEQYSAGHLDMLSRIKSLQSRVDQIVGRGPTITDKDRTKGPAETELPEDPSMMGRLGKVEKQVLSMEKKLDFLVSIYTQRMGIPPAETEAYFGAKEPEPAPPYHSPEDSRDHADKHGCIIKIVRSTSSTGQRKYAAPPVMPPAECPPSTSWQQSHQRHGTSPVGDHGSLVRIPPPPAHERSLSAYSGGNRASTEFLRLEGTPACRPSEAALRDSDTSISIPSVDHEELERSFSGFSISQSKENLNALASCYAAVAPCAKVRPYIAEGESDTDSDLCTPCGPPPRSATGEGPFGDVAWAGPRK

EC50, active:
Cc1ccc(C)c(NC(=O)C2CC3CCC2C3)c1 (stereo not given) 1050 nM, CCCCC(=O)Nc1c(C)cc(C)cc1Cl 3750 nM, Cc1cccc(C)c1NC(=O)C1CC2CCC1C2 (stereo not given) 2050 nM, Cc1cc(C)c(NC(=O)C2CC3CCC2C3)c(C)c1 (stereo not given) 359 nM, Cc1cc(C)c(NC(=O)CC(C)(C)C)c(Cl)c1 2100 nM
